Converted amounts (≈) assume the structure as drawn.
Assays:
[1] = system: Enterovirus; test: In vitro anti-rhinoviral activity against human rhinovirus serotypes 2,3,9,14,16,25 and 39; assay type: functional, organism-based
[2] = biological target: T1, Human rhinovirus A protease (Human rhinovirus sp.) (UniProt Q4U254);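 also: inhibition of the human rhinovirus 3C protease enzyme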
T1 sequence (whole entry): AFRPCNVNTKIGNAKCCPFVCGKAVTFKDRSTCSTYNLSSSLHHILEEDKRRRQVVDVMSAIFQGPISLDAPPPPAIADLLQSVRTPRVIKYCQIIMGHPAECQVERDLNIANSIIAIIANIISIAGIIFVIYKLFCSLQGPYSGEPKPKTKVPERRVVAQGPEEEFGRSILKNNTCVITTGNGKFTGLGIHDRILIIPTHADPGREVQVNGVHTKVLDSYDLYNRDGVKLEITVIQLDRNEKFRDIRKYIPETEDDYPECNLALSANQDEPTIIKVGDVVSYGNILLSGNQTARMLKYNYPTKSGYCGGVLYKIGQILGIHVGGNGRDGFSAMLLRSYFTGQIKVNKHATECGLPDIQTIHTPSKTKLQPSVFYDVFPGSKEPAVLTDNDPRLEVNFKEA

[3] = system: Enterovirus; test: In vitro antirhinoviral activity against human rhinovirus serotypes 9,14 and 25; assay type: functional, organism-based
[4] = Compound was tested in vitro for loss of compound after 30 min exposure to liver microsomes of human at 25 uM concentration; assay type: ADME, organism-based; conditions: read-out: Metabolism
Method in brief: (§1)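 Pooled liver microsomes (dog, monkey or human; 1 mg/mL, 6–8 livers) with 2 mM NADPH in 100 mM potassium phosphate, pH 7.4, preincubated 1 min at 37 °C. Started with 25 μM compound, run 30 min, quenched with acetonitrile. Time-zero controls quenched before compound addition. Remaining compound by reversed-phase HPLC at 215 nm. Reported as % metabolized.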

[5] = Compound was tested in vitro for loss of compound after 30 min exposure to liver microsomes of dog at 25 uM concentration; assay type: ADME, organism-based, Canis lupus familiaris; conditions: read-out: Metabolism; method in brief: as §1
[6] = Compound was tested in vitro for loss of compound after 2 hours exposure to hepatocytes of human at 25 uM concentration; assay type: ADME, organism-based, Hepatocyte; conditions: read-out: Metabolism
[7] = system: Caco-2; conditions: Homo sapiens
[8] = Compound was tested in vitro for loss of compound after 2 hours exposure to hepatocytes of dog at 25 uM concentration; assay type: ADME, organism-based, Canis lupus familiaris, Hepatocyte; conditions: read-out: Metabolism
[9] = Thermodynamic aqueous solubility was determined; assay type: physicochemical; conditions: buffer
Method in brief: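 1–2 mg compound stirred in 1 mL of pH 7.0, 50 mM phosphate buffer at room temperature for 4 h. Filtered through a 0.45 μm filter. Filtrate concentration determined by HPLC against a standard of known concentration.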

[10] = species: Canis familiaris; test: Compound was tested for plasma protein binding of dog; assay type: ADME, organism-based, Canis lupus familiaris
Method in brief: (§2)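 Ultrafiltration binding. Compound added from 1 mM and 0.1 mM stocks into heparinized dog or human plasma or pH 7.4 phosphate buffer, giving final 1 and 10 μM. Incubated 1 h at 37 °C, then centrifugal ultrafiltration. Filtrate and whole plasma quantified by LCMS with internal standard. % free = filtrate/whole plasma × 100. Three replicates per species per concentration.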

[11] = Compound was tested for human plasma protein binding; assay type: ADME, cell-free; method in brief: as §2
[12] = Half-life upon exposure to human plasma; assay type: ADME, organism-based
Method in brief: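 Pooled heparinized human plasma (10 donors) or 100 mM potassium phosphate pH 7.4 buffer (n = 3 each), spiked to final 25 μM compound from acetonitrile stock. Incubated at 37 °C for 1–3 h with regular sampling. Protein precipitated with acetonitrile, then LC quantification against a 0.05–40 μg/mL standard curve. Half-life by linear regression of mean concentration-time data.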

[13] = Compound was tested for plasma concentration in dogs 7 hours after oral administration (30 mg/kg); assay type: ADME, organism-based, Canis lupus familiaris; conditions: dog
Method in brief: (§3)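 Male beagle dogs (BW ~9.3 kg, n = 3), single oral dose of 30 mg/kg. Vehicle was 80:20 propylene glycol:sterile water (15.0 mg/mL) or, in some studies, a 0.5% carboxymethyl cellulose suspension. Blood sampled up to 24 h. Plasma level at 7 h determined by LCMS. Noncompartmental analysis of individual concentration-time profiles.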

[14] = Compound was tested for plasma concentration in CM-monkeys 7 hours after oral administration (50 mg/kg); assay type: ADME, organism-based, Macaca fascicularis; conditions: cynomolgus monkey
Method in brief: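 Male CM-monkeys (BW ~3.9 kg, n = 3), single oral dose of 50 mg/kg in 80:20 propylene glycol:sterile water at 15.0 mg/mL. Blood sampled periodically up to 24 h post-dose. Plasma concentration at 7 h measured by LCMS. Parameters from noncompartmental analysis of individual concentration-time data.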

[15] = Compound was tested in vitro for loss of compound after 2 hours exposure to hepatocytes of monkey at 25 uM concentration; assay type: ADME, cell-based, Hepatocyte; conditions: simiiformes, read-out: Metabolism
[16] = Compound was tested in vitro for loss of compound after 30 min exposure to liver microsomes of monkey at 25 uM concentration; assay type: ADME, Microsome; conditions: simiiformes, read-out: Metabolism; method in brief: as §1
[17] = Compound was tested for plasma concentration in dogs 7 hours after oral administration (30 mg/kg) in experiment 1; assay type: ADME, organism-based, Canis lupus familiaris; conditions: dog; method in brief: as §3
[18] = Compound was tested in vitro for loss of compound after 4 hours exposure to hepatocytes of human at 25 uM concentration; assay type: ADME, organism-based, Hepatocyte; conditions: read-out: Metabolism
[19] = Compound was tested in vitro for loss of compound after 4 hours exposure to hepatocytes of dog at 25 uM concentration; assay type: ADME, organism-based, Canis lupus familiaris, Hepatocyte; conditions: read-out: Metabolism
[20] = Compound was tested for plasma concentration in dogs 7 hours after oral administration (30 mg/kg) in experiment 2; assay type: ADME, organism-based, Canis lupus familiaris; conditions: dog; method in brief: as §3
[21] = Compound was tested in vitro for loss of compound after 4 hours exposure to hepatocytes of monkey at 25 uM concentration; assay type: ADME, cell-based, Hepatocyte; conditions: simiiformes, read-out: Metabolism

Compound	EC50 [1] [nM]	K obs / 1 [2] [M⁻¹ s⁻¹]	metabolised at 0.5 h, 25 µM [4] [%]	metabolised at 0.5 h, 25 µM [5] [%]	Papp [7]	solubility thermodynamic [9] [µg/mL]	Free [10] [%]	Free [11] [%]	half-life [12] [min]	concentration at 7 h [13] [nM]	also measured
C#CC[C@@H](C(=O)N[C@H](/C=C/C(=O)OC(C)(C)C)C[C@@H]1CCNC1=O)n1cccc(NC(=O)c2cc(C)on2)c1=O	361	60500									
Cc1cc(CCCOc2c(C)cc(-c3noc(C(F)(F)F)n3)cc2C)on1 [PLECONARIL]	136										
C#CC[C@@H](C(=O)N[C@H](/C=C/C(=O)OC1CCCCC1)C[C@@H]1CCNC1=O)n1cccc(NC(=O)c2cc(C)on2)c1=O		34000									EC50 [3]: 406 nM
CC[C@@H](C(=O)N[C@H](/C=C/C(=O)OCc1ccccc1)C[C@@H]1CCNC1=O)n1cccc(NC(=O)c2cc(C)on2)c1=O	64	210000	56	69	11 10e-6 cm s-1	41 (≈ 71.2 µM)	20	8	150	156	metabolised at 2 h, 25 µM [6]: 27%; metabolised at 2 h, 25 µM [8]: 55%
C#CC[C@@H](C(=O)N[C@H](/C=C/C(=O)OC1CCC1)C[C@@H]1CCNC1=O)n1cccc(NC(=O)c2cc(C)on2)c1=O	90	207000	52	53	14 10e-6 cm s-1	25 (≈ 45.5 µM)			198	73	
C#CC[C@@H](C(=O)N[C@H](/C=C/C(=O)OCC)C[C@@H]1CCNC1=O)n1cccc(NC(=O)c2cc(C)on2)c1=O [IMOCITRELVIR]	58	223000	40	45	6 10e-6 cm s-1	377 (≈ 720 µM)	54	34	396	248	concentration at 7 h [14]: 57 nM; metabolised at 2 h, 25 µM [6]: 85%; metabolised at 2 h, 25 µM [8]: 12%; metabolised at 2 h, 25 µM [15]: 79%; metabolised at 0.5 h, 25 µM [16]: 55%
C#CC[C@@H](C(=O)N[C@H](/C=C/C(=O)OCC(C)(C)C)C[C@@H]1CCNC1=O)n1cccc(NC(=O)c2cc(C)on2)c1=O	276	128000									
CC[C@@H](C(=O)N[C@H](/C=C/C(=O)OC1CCC1)C[C@@H]1CCNC1=O)n1cccc(NC(=O)c2cc(C)on2)c1=O	76	170000	49	46	10 10e-6 cm s-1	192 (≈ 356 µM)	42	33	552	222	
CC[C@@H](C(=O)N[C@H](/C=C/C(=O)OC(C)C)C[C@@H]1CCNC1=O)n1cccc(NC(=O)c2cc(C)on2)c1=O		36000									EC50 [3]: 322 nM
CC[C@@H](C(=O)N[C@H](/C=C/C(=O)OCC(C)(C)C)C[C@@H]1CCNC1=O)n1cccc(NC(=O)c2cc(C)on2)c1=O	310	38200									
Cc1cc(C(=O)Nc2cccn([C@@H](Cc3ccc(F)c(F)c3)C(=O)N[C@H](/C=C/C(=O)OC(C)C)C[C@@H]3CCNC3=O)c2=O)no1	78		56	57	36 10e-6 cm s-1	21 (≈ 33.6 µM)	19	9	582		concentration at 7 h [14]: 12 nM; concentration at 7 h [17]: 815 nM; metabolised at 4 h, 25 µM [18]: 87%; metabolised at 4 h, 25 µM [19]: 16%; concentration at 7 h [20]: 959 nM; metabolised at 4 h, 25 µM [21]: 92%
